The record followed here is ChEMBL document CHEMBL4024753, “Lipoyl-Homotaurine Derivative (ADM_12) Reverts Oxaliplatin-Induced Neuropathy and Reduces Cancer Cells Malignancy by Inhibiting Carbonic Anhydrase IX (CAIX)” (J Med Chem, 2017).

Calls of active or inactive are those of the source. The calls are words filed in the database; no cut-off is given here.

The target of assay [1] is T1, Carbonic anhydrase 9 (Homo sapiens, UniProt Q16790). Put plainly: Inhibition of human carbonic anhydrase 9 incubated for 15 mins prior to testing by stopped flow CO2 hydrase assay.
A further assay addresses Carbonic anhydrase 12 (Homo sapiens, UniProt O43570). Nature of the assay: Inhibition of human carbonic anhydrase 12 incubated for 15 mins prior to testing by stopped flow CO2 hydrase assay.
The subject of another assay is Astrocyte. Put plainly: Antioxidant activity in Sprague-Dawley rat primary cortical astrocytes assessed as inhibition of OXA-induced superoxide radical anion at 100 uM after 4 hrs by cytochrome C assay relative to control. It is filed as functional. Summed up:
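Primary rat cortical astrocytes (5 × 10^5 cells/well) exposed to 100 μM oxaliplatin for 4 h, with or without co-incubated compound. Superoxide measured by cytochrome C assay. Absorbance in the presence of SOD subtracted as nonspecific. Mean ± SEM of three experiments versus untreated culture.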

A short description of assay [2]: Antioxidant activity of compound assessed as reduction in ipoxanthine/xanthine oxidase-induced superoxide anion level after 30 mins by nitro blue tetrazolium-based spectrophotometric assay. It is filed as functional. Summed up:
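Cell-free test with superoxide generated by a hypoxanthine–xanthine oxidase system. Nitro blue tetrazolium […] read after 30 min without or with increasing compound concentrations (up to 1000 μM).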

Another assay concerns Rattus norvegicus. Nature of the assay: Antihyperalgesic activity in OXA-induced neuropathic pain Sprague-Dawley rat model assessed as reduction in response to noxious mechanical stimulus at 30 mg/kg, po after 15 to 75 mins on day 21 post induction. It is filed as functional, organism-based. Summed up:
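Male Sprague-Dawley rats (200-250 g) given oxaliplatin 2.4 mg kg−1 ip daily in 0.5% glucose solution. On day 21, single po dose of test agent in 1% CMC vehicle. Paw-pressure test (noxious mechanical stimulus, weight tolerated) repeated over time after dosing. 12 rats per group from two experimental sets, mean ± SEM.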

Assay [3] addresses T1, Carbonic anhydrase 9. As to conditions: 100 uM.
Assay [4] has as its system HT-29. Nature of the assay: Synergistic antiproliferative activity against human HT-29 cells assessed as cell viability at 100 uM after 24 hrs in presence of 30 uM oxaliplatin by MTT assay relative to control. It is filed as functional. Summed up: (§1)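 HT-29 cells co-treated 24 h with compound at 100 μM plus oxaliplatin (1, 10, 30, 100 or 300 μM). Viability by MTT as % viable cells versus untreated control. Compared to control and to compound alone.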

Assay [5] relates to HT-29. Nature of the assay: Antiproliferative activity against human HT-29 cells assessed as cell viability at 100 uM after 24 hrs by MTT assay relative to control. It is filed as functional. As to conditions: HT-29, 24 h, read-out: Activity. Summed up:
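HT-29 human colon cancer cells incubated 24 h with compound (range 1−300 μM). Viability by MTT, expressed as % viable cells relative to untreated control.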

In assay [6] the target is Macrophage metalloelastase (Homo sapiens, UniProt P39900). Nature of the assay: Binding affinity to human 15N-labeled MMP-12 catalytic domain (G106 to G263 residues) expressed in Escherichia coli BL21 Gold by 1H […] NMR method. Summed up: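 2D 1H−15N HSQC spectra of the MMP-12 catalytic domain titrated with ligand (up to 3.3 mM). Kd derived by fitting chemical shift variations of residues.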

For assay [7], the system named is HT-29. Put plainly: Synergistic antiproliferative activity against human HT-29 cells assessed as cell viability at 100 uM after 24 hrs in presence of 300 uM oxaliplatin by MTT assay relative to control. It is filed as functional. Summed up: as §1
In assay [8] the target is T1, Carbonic anhydrase 9. As to conditions: 100 uM. This is another data set of the same source.
In assay [9] the target is T1, Carbonic anhydrase 9. Particulars: 100 uM. The source holds these as a separate data set.
The target of assay [10] is Transient receptor potential cation channel subfamily A member 1 (Homo sapiens) (UniProt O75762). Put plainly: Inhibition of oxaliplatin activated TRPA1 (unknown origin) expressed in CHO cells assessed as reduction in channel evoked current at 30 uM by Patch-clamp method. It is filed as cell-based. Summed up:
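CHO cells transiently transfected with wild-type TRPA1, EGFP as transfection marker. Whole-cell patch clamp 48−72 h after transfection. Voltage ramps read at +50 and −50 mV. Currents evoked by 50 μM oxaliplatin, then compound applied. n = 5 cells, unpaired Student's t test.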

The subject of assay [11] is HT-29. Put plainly: Synergistic antiproliferative activity against human HT-29 cells assessed as cell viability at 100 uM after 24 hrs in presence of 100 uM oxaliplatin by MTT assay relative to control. It is filed as functional. As to conditions: HT-29, 24 h, read-out: Activity. Summed up: as §1
For assay [12], the target named is T1, Carbonic anhydrase 9. Particulars: 100 uM. This is another data set of the same source.
The test system of assay [13] is HT-29. Nature of the assay: Cytotoxicity against human HT-29 cells assessed as mortality at 1 to 300 uM after 24 hrs by MTT assay relative to control. It is filed as functional. Summed up:
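Human colon cancer HT-29 cells incubated with increasing concentrations (1−300 μM) for 24 h; viability read by MTT test and expressed as % of viable cells relative to untreated control.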

Assay [14] addresses T1, Carbonic anhydrase 9. Particulars: 100 uM. This is another data set of the same source.
In assay [15] the target is T1, Carbonic anhydrase 9. Particulars: 100 uM. This is another data set of the same source.
The subject of assay [16] is HT-29. Put plainly: Synergistic antiproliferative activity against human HT-29 cells assessed as cell viability at 100 uM after 24 hrs in presence of 10 uM oxaliplatin by MTT assay relative to control. It is filed as functional. Summed up:
as §1

Assay [17] concerns HT-29. Put plainly: Synergistic antiproliferative activity against human HT-29 cells assessed as cell viability at 100 uM after 24 hrs in presence of 1 uM oxaliplatin by MTT assay relative to control. It is filed as functional. Summed up: as §1
The target of assay [18] is T1, Carbonic anhydrase 9. Particulars: 100 uM. The source holds these as a separate data set.

Sequence of Carbonic anhydrase 12 (O43570 whole entry): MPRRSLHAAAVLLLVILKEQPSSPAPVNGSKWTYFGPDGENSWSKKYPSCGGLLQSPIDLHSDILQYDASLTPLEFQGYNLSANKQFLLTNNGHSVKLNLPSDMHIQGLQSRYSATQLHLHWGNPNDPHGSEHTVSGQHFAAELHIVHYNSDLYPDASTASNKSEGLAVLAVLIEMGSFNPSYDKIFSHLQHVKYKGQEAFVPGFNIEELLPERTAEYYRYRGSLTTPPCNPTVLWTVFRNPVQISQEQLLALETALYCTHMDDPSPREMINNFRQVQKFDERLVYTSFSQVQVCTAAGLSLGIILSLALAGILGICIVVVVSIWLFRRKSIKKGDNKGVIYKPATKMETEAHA
Sequence of Macrophage metalloelastase (P39900 whole entry, the tested form may be a part): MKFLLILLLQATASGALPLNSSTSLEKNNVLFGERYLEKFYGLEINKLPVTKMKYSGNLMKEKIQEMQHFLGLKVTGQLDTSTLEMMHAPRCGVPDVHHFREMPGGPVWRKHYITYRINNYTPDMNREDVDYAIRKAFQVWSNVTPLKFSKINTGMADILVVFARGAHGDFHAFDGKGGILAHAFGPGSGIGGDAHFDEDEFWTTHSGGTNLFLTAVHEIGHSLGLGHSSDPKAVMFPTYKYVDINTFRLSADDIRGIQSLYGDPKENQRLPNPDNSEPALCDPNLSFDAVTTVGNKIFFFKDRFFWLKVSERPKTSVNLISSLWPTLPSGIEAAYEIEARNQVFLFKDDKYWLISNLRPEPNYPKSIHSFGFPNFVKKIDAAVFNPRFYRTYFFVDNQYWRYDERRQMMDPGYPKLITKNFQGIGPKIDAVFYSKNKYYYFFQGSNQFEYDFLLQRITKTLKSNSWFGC
Sequence of Transient receptor potential cation channel subfamily A member 1 (Homo sapiens) (O75762 whole entry): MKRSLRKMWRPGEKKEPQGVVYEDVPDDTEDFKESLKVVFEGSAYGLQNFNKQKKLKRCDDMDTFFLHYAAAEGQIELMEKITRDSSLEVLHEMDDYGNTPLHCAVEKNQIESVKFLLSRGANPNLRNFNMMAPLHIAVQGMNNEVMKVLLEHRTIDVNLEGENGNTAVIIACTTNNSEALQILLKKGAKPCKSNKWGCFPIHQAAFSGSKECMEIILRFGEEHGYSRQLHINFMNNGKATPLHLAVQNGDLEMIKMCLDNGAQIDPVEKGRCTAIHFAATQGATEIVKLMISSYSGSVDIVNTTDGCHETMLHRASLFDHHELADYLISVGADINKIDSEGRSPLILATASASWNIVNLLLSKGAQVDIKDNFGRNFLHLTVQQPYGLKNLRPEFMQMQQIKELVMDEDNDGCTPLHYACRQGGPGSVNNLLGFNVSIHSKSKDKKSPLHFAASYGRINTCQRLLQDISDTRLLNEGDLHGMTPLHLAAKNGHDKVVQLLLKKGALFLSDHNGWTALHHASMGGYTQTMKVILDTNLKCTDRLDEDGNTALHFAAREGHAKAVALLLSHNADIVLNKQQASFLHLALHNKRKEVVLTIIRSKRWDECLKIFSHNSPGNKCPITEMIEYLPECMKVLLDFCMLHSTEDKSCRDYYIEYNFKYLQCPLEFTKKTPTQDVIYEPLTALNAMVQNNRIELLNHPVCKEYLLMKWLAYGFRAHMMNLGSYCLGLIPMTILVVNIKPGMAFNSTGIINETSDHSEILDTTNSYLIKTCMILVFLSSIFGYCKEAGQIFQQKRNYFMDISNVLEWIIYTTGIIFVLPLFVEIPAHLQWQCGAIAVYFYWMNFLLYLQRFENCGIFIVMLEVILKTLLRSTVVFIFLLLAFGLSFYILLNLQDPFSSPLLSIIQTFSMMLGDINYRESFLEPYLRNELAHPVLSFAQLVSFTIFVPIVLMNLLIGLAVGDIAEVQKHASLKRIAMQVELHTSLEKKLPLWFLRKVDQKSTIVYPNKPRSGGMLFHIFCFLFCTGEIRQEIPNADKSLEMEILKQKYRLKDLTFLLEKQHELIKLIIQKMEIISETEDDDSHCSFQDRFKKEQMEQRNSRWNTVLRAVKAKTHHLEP

For the compound `O=S(=O)(O)/C=C/c1cc(Br)ccc1O`, the inhibition constant (Ki) came to 6.83 µM on Carbonic anhydrase 9 [1] and 4.51 µM on Carbonic anhydrase 12.
As for `O=C(CCCCC1CCSS1)NCCS(=O)(=O)O` (centres undefined), in the assay with Astrocyte, the inhibition at 100 µM was found to be 75%. The Activity entry in [2] is “Dose-dependent effect”. The outcome in the assay on Rattus norvegicus was Active.
As to `O=C(CCCCC1CCSS1)NCCCS(=O)(=O)[O-].[Na+]` (centres undefined), the inhibition result (on Carbonic anhydrase 9 [3]; on Carbonic anhydrase 9 [8]; at Carbonic anhydrase 9 [9]; in assay [10]; at Carbonic anhydrase 9 [12]; at Carbonic anhydrase 9 [14]) was “Active” each time. In addition, the inhibition result on Carbonic anhydrase 9 [15] and on Carbonic anhydrase 9 [18] was “Active” each time. In addition, the Activity in the assay with HT-29 [4] is 71.4%; with HT-29 [7], 48.1%; in [2], “Dose-dependent effect”; in the assay on HT-29 [16] it was 78.6%; in the assay with HT-29 [17], 74.6%. Further, the viability at 100 µM in the assay with HT-29 [5] was 81.3%; with HT-29 [11], 67.4%. In assay [6], this compound showed a dissociation constant (Kd) of 875 µM. For the same compound, in the assay on Astrocyte, the inhibition at 100 µM was determined as 75%. The Ki at Carbonic anhydrase 9 [1] came out at 0.654 µM; at Carbonic anhydrase 12, 0.727 µM. In addition, the mortality in the assay on HT-29 [13] was 20%. The result with Rattus norvegicus was Active.
For the compound `O=C(CCCCC1CCSS1)NCCCCS(=O)(=O)O` (centres undefined), the inhibition at 100 µM in the assay with Astrocyte worked out at 75%. Further, the Activity result in assay [2] was “Dose-dependent effect”. Moreover, in the assay on Rattus norvegicus, the result was Active.
